Reference: ChEMBL document CHEMBL1125243, “Design of potent oxytocin antagonists featuring D-tryptophan at position 2” (J Med Chem, 1991)
Numbered stars: 1 amine (or outer) side, 2 acyl side, 3 side chain; on linkers, the order of the positions; unused ones are H or OH. Bridge positions count the residues as written; N and C are the ends. Square brackets hold non-standard residues; d marks the D form. Peptide text beside a SMILES is read from it. X1 = O=C(CC1(S[*:2])CCCCC1)[*:1]

species on record: Rattus norvegicus; experiment: Effective dose (antagonist) that reduces the response to an agonist (oxytocin) by one-half.; type: functional; settings: not given
Procedure, shortened: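 Isolated estrous rat uterus in Van Dyke-Hastings solution with 0.5 mM Mg²⁺; OT-evoked isometric contractions quantified as integrated peak area. Effective dose taken as molar antagonist concentration halving the agonist response; at least four separate assays.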

Row | Compound | ED50 [nM]
1 | CC[C@H](C)[C@@H]1NC(=O)[C@@H](Cc2c[nH]c3ccccc23)NC(=O)CC2(CCCCC2)SSC[C@@H](C(=O)N2CCC[C@H]2C(=O)N[C@@H](CCCN=C(N)N)C(=O)NCC(N)=O)NC(=O)[C@H](CC(N)=O)NC(=O)[C@H]([C@@H](C)O)NC1=O [listing 1 of 2 here] | 46.8
2 | CC[C@H](C)[C@@H]1NC(=O)[C@H](Cc2ccccc2)NC(=O)[C@@H](Cc2ccccc2)NC(=O)CC2(CCCCC2)SSC[C@@H](C(=O)N2CCC[C@H]2C(=O)N[C@@H](CCCN=C(N)N)C(=O)NCC(N)=O)NC(=O)[C@H](CC(N)=O)NC1=O ([dF]FINCPRG-NH2; linker N-5 via X1) [listing 1 of 2 here] | 46.6
3 | CC[C@H](C)[C@@H]1NC(=O)[C@H]([C@@H](C)CC)NC(=O)[C@@H](Cc2c[nH]c3ccccc23)NC(=O)CC2(CCCCC2)SSC[C@@H](C(=O)N2CCC[C@H]2C(=O)N[C@@H](CCCN=C(N)N)C(=O)NCC(N)=O)NC(=O)[C@H](CC(N)=O)NC1=O [listing 1 of 2 here] | 35.3
4 | CC[C@H](C)[C@@H]1NC(=O)[C@H](Cc2ccc(Cl)cc2)NC(=O)[C@@H](Cc2c[nH]c3ccccc23)NC(=O)CC2(CCCCC2)SSC[C@@H](C(=O)N2CCC[C@H]2C(=O)N[C@@H](CCCN=C(N)N)C(=O)NCC(N)=O)NC(=O)[C@H](CC(N)=O)NC1=O [listing 1 of 2 here] | 40.2
5 | CC[C@H](C)[C@@H]1NC(=O)[C@@H](Cc2c[nH]c3ccccc23)NC(=O)CC2(CCCCC2)SSC[C@@H](C(=O)N2CCC[C@H]2C(=O)N[C@@H](CCCN=C(N)N)C(=O)NCC(N)=O)NC(=O)[C@H](CC(N)=O)NC(=O)[C@H](C(C)C)NC1=O [listing 1 of 2 here] | 26.9
6 | CC[C@H](C)[C@@H]1NC(=O)[C@H](Cc2ccccc2)NC(=O)[C@@H](Cc2c[nH]c3ccccc23)NC(=O)CC2(CCCCC2)SSC[C@@H](C(=O)N2CC=C[C@H]2C(=O)N[C@@H](CCCN=C(N)N)C(=O)NCC(N)=O)NC(=O)[C@H](CC(N)=O)NC1=O [listing 1 of 2 here] | 38.6
7 | NC(=O)CC[C@@H]1NC(=O)[C@H](Cc2ccccc2)NC(=O)[C@@H](Cc2c[nH]c3ccccc23)NC(=O)CC2(CCCCC2)SSC[C@@H](C(=O)N2CCC[C@H]2C(=O)N[C@@H](CCCN=C(N)N)C(=O)NCC(N)=O)NC(=O)[C@H](CC(N)=O)NC1=O [listing 1 of 2 here] | 27
8 | CC[C@H](C)[C@@H]1NC(=O)[C@H](Cc2ccccc2)NC(=O)[C@@H](Cc2c[nH]c3ccccc23)NC(=O)CC2(CCCCC2)SSC[C@@H](C(=O)N2CCC[C@H]2C(=O)N[C@@H](CCCN=C(N)N)C(=O)NCC(N)=O)NC(=O)[C@H](CC(N)=O)NC1=O [listing 1 of 2 here] | 30.9
9 | CCNC(=O)CNC(=O)[C@H](CCCN=C(N)N)NC(=O)[C@@H]1CCCN1C(=O)[C@@H]1CSSC2(CCCCC2)CC(=O)N[C@H](Cc2c[nH]c3ccccc23)C(=O)N[C@@H](Cc2ccccc2)C(=O)N[C@@H](CCC(N)=O)C(=O)N[C@@H](CC(N)=O)C(=O)N1 [listing 1 of 2 here] | 32.9

species on record: Rattus norvegicus; experiment: Antidiuretic potency was evaluated and expressed as effective dose.; type: functional, Urine; settings: not given
Procedure, shortened: (§1)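 Antagonism tested in vivo in water-loaded rats under ethanol anesthesia, with ADH as the agonist standard. The effective dose is the antagonist amount that halves the response to agonist. An in vivo pA₂ was estimated by dividing the effective dose by an assumed volume of distribution of 67 mL/kg. Values reported as mean ± SE.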

Row | Compound | ED50
10 | CC[C@H](C)[C@@H]1NC(=O)[C@@H](Cc2c[nH]c3ccccc23)NC(=O)CC2(CCCCC2)SSC[C@@H](C(=O)N2CCC[C@H]2C(=O)N[C@@H](CCCN=C(N)N)C(=O)NCC(N)=O)NC(=O)[C@H](CC(N)=O)NC(=O)[C@H](CCC(N)=O)NC1=O ([dW]IQNCPRG-NH2; linker N-5 via X1) [listing 1 of 2 here] | < 1680 nM
11 | CC[C@H](C)[C@@H]1NC(=O)[C@H](Cc2ccccc2)NC(=O)[C@@H](Cc2ccccc2)NC(=O)CC2(CCCCC2)SSC[C@@H](C(=O)N2CCC[C@H]2C(=O)N[C@@H](CCCN=C(N)N)C(=O)NCC(N)=O)NC(=O)[C@H](CC(N)=O)NC1=O ([dF]FINCPRG-NH2; linker N-5 via X1) [listing 1 of 2 here] | 0.87 M
12 | CC[C@H](C)[C@@H]1NC(=O)[C@H](Cc2ccccc2)NC(=O)[C@@H](Cc2c[nH]c3ccccc23)NC(=O)CC2(CCCCC2)SSC[C@@H](C(=O)N2CCC[C@H]2C(=O)N[C@@H](CCCN=C(N)N)C(=O)NCC(N)=O)NC(=O)[C@H](CC(N)=O)NC1=O [listing 1 of 2 here] | 8.3 nM

species on record: Rattus norvegicus; experiment: Antidiuretic action in water-loaded rats under ethanol anesthesia.; type: functional, organism-based; settings: Urine, read-out: pA2 (converted); procedure, shortened: as §1

Row | Compound | Kb [nM]
13 | CC[C@H](C)[C@@H]1NC(=O)[C@@H](Cc2c[nH]c3ccccc23)NC(=O)CC2(CCCCC2)SSC[C@@H](C(=O)N2CCC[C@H]2C(=O)N[C@@H](CCCN=C(N)N)C(=O)NCC(N)=O)NC(=O)[C@H](CC(N)=O)NC(=O)[C@H](CCC(N)=O)NC1=O ([dW]IQNCPRG-NH2; linker N-5 via X1) [listing 2 of 2 here] | > 1380
14 | CC[C@H](C)[C@@H]1NC(=O)[C@H](Cc2ccccc2)NC(=O)[C@@H](Cc2ccccc2)NC(=O)CC2(CCCCC2)SSC[C@@H](C(=O)N2CCC[C@H]2C(=O)N[C@@H](CCCN=C(N)N)C(=O)NCC(N)=O)NC(=O)[C@H](CC(N)=O)NC1=O ([dF]FINCPRG-NH2; linker N-5 via X1) [listing 2 of 2 here] | 8.13
15 | CC[C@H](C)[C@@H]1NC(=O)[C@H](Cc2ccccc2)NC(=O)[C@@H](Cc2c[nH]c3ccccc23)NC(=O)CC2(CCCCC2)SSC[C@@H](C(=O)N2CCC[C@H]2C(=O)N[C@@H](CCCN=C(N)N)C(=O)NCC(N)=O)NC(=O)[C@H](CC(N)=O)NC1=O [listing 2 of 2 here] | 7.94

species on record: Rattus norvegicus; experiment: Competitive antagonist action against oxytocin contractile action in rat uterus(in vitro); type: functional; settings: read-out: pA2 (converted)
Procedure, shortened: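 Isolated uteri from rats in natural estrus, incubated in Van Dyke-Hastings solution with 0.5 mM Mg²⁺. Isometric contractions to synthetic OT recorded by force transducer; response quantified by integrating area under peaks. pA₂ determined by Schild method; at least four separate assays per antagonist.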

Row | Compound | Kb [nM]
16 | NC(=O)CC[C@@H]1NC(=O)[C@H](Cc2ccccc2)NC(=O)[C@@H](Cc2c[nH]c3ccccc23)NC(=O)CC2(CCCCC2)SSC[C@@H](C(=O)N2CCC[C@H]2C(=O)N[C@@H](CCCN=C(N)N)C(=O)NCC(N)=O)NC(=O)[C@H](CC(N)=O)NC1=O [listing 2 of 2 here] | 26.3
17 | CC[C@H](C)[C@@H]1NC(=O)[C@@H](Cc2c[nH]c3ccccc23)NC(=O)CC2(CCCCC2)SSC[C@@H](C(=O)N2CCC[C@H]2C(=O)N[C@@H](CCCN=C(N)N)C(=O)NCC(N)=O)NC(=O)[C@H](CC(N)=O)NC(=O)[C@H]([C@@H](C)O)NC1=O [listing 2 of 2 here] | 33.1
18 | CC[C@H](C)[C@@H]1NC(=O)[C@H]([C@@H](C)CC)NC(=O)[C@@H](Cc2c[nH]c3ccccc23)NC(=O)CC2(CCCCC2)SSC[C@@H](C(=O)N2CCC[C@H]2C(=O)N[C@@H](CCCN=C(N)N)C(=O)NCC(N)=O)NC(=O)[C@H](CC(N)=O)NC1=O [listing 2 of 2 here] | 34.7
19 | CC[C@H](C)[C@@H]1NC(=O)[C@@H](Cc2c[nH]c3ccccc23)NC(=O)CC2(CCCCC2)SSC[C@@H](C(=O)N2CCC[C@H]2C(=O)N[C@@H](CCCN=C(N)N)C(=O)NCC(N)=O)NC(=O)[C@H](CC(N)=O)NC(=O)[C@H](C(C)C)NC1=O [listing 2 of 2 here] | 26.3
20 | CC[C@H](C)[C@@H]1NC(=O)[C@H](Cc2ccccc2)NC(=O)[C@@H](Cc2c[nH]c3ccccc23)NC(=O)CC2(CCCCC2)SSC[C@@H](C(=O)N2CC=C[C@H]2C(=O)N[C@@H](CCCN=C(N)N)C(=O)NCC(N)=O)NC(=O)[C@H](CC(N)=O)NC1=O [listing 2 of 2 here] | 38
21 | CC[C@H](C)[C@@H]1NC(=O)[C@H](Cc2ccccc2)NC(=O)[C@@H](Cc2ccccc2)NC(=O)CC2(CCCCC2)SSC[C@@H](C(=O)N2CCC[C@H]2C(=O)N[C@@H](CCCN=C(N)N)C(=O)NCC(N)=O)NC(=O)[C@H](CC(N)=O)NC1=O ([dF]FINCPRG-NH2; linker N-5 via X1) [listing 2 of 2 here] | 44.7
22 | CC[C@H](C)[C@@H]1NC(=O)[C@H](Cc2ccccc2)NC(=O)[C@@H](Cc2c[nH]c3ccccc23)NC(=O)CC2(CCCCC2)SSC[C@@H](C(=O)N2CCC[C@H]2C(=O)N[C@@H](CCCN=C(N)N)C(=O)NCC(N)=O)NC(=O)[C@H](CC(N)=O)NC1=O [listing 2 of 2 here] | 30.9
23 | CC[C@H](C)[C@@H]1NC(=O)[C@H](Cc2ccc(Cl)cc2)NC(=O)[C@@H](Cc2c[nH]c3ccccc23)NC(=O)CC2(CCCCC2)SSC[C@@H](C(=O)N2CCC[C@H]2C(=O)N[C@@H](CCCN=C(N)N)C(=O)NCC(N)=O)NC(=O)[C@H](CC(N)=O)NC1=O [listing 2 of 2 here] | 36.3
24 | CCNC(=O)CNC(=O)[C@H](CCCN=C(N)N)NC(=O)[C@@H]1CCCN1C(=O)[C@@H]1CSSC2(CCCCC2)CC(=O)N[C@H](Cc2c[nH]c3ccccc23)C(=O)N[C@@H](Cc2ccccc2)C(=O)N[C@@H](CCC(N)=O)C(=O)N[C@@H](CC(N)=O)C(=O)N1 [listing 2 of 2 here] | 32.4
